Experimental data as given in ChEMBL document CHEMBL4304784, “Discovery of new potent dual sigma receptor/GluN2b ligands with antioxidant property as neuroprotective agents” (Eur J Med Chem, 2019).
Converted amounts (≈) assume the structure as drawn.

Tested on: not listed separately
Test: Cytotoxicity against human Hep3B cells assessed as cell viability at 50 uM incubated for 48 hrs by MTT assay relative to control
Format: cell-based, Hep 3B2
Settings: read-out: Activity
Outline: (§1)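 Cells kept in DMEM Glutamax with 10% FBS and antibiotic/antimycotic at 37 °C, 5% CO2. Plated at 2x10^3 cells/well 24 h before dosing. Compounds taken from DMSO and diluted in medium, final DMSO ≤1.0%. Exposure 48 h, then MTT added for 4 h at 37 °C. Read as A595 minus A655. Triplicates, at least three independent experiments, mean ± SEM.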

Row | Structure (SMILES) | viability at 48 h, 50 µM [%]
1 | COc1cc2c(cc1OC)CN(CCCCN1C(=O)CCc3ccccc31)CC2 | 62

Tested on: not listed separately
Test: Antioxidant activity assessed as H2O2 radical scavenging activity
Format: functional
Settings: not given
Outline: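 Compounds at 0.05, 0.1, 0.2 and 0.4 mg/mL in phosphate buffer pH 7.4. 0.353 mL of 4 mM H2O2 in phosphate buffer added to 2.0 mL of each solution, absorbance read at 239 nm. Percent inhibition calculated from absorbances relative to control. Triplicate, mean ± SEM.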

Row | Structure (SMILES) | IC50 [µg/mL]
2 | COc1cc2c(cc1OC)CN(CCCCN1C(=O)CCc3ccccc31)CC2 | 15.37 (≈ 39 µM)

Tested on: not listed separately
Test: Cytotoxicity against human HeLa cells assessed as cell viability at 10 uM incubated for 48 hrs by MTT assay relative to control
Format: cell-based
Settings: read-out: Activity
Outline: as §1

Row | Structure (SMILES) | viability at 48 h, 10 µM [%]
3 | COc1cc2c(cc1OC)CN(CCCCN1C(=O)CCc3ccccc31)CC2 | 80

Tested on: not listed separately
Test: Cytotoxicity against human Hep3B cells assessed as cell viability at 10 uM incubated for 48 hrs by MTT assay relative to control
Format: cell-based, Hep 3B2
Settings: read-out: Activity
Outline: as §1

Row | Structure (SMILES) | viability at 48 h, 10 µM [%]
4 | COc1cc2c(cc1OC)CN(CCCCN1C(=O)CCc3ccccc31)CC2 | 75

Tested on: not listed separately
Test: Cytotoxicity against human SH-SY5Y cells assessed as cell viability at 25 uM incubated for 48 hrs by MTT assay (reference value: 100 +/- 12.00%)
Format: cell-based
Settings: read-out: Activity
Outline: as §1

Row | Structure (SMILES) | viability at 48 h, 25 µM [%]
5 | COc1cc2c(cc1OC)CN(CCCCN1C(=O)CCc3ccccc31)CC2 | 77 to 84

Tested on: not listed separately
Test: Cytotoxicity against human HeLa cells assessed as cell viability at 25 uM incubated for 48 hrs by MTT assay relative to control
Format: cell-based
Settings: read-out: Activity
Outline: as §1

Row | Structure (SMILES) | viability at 48 h, 25 µM [%]
6 | COc1cc2c(cc1OC)CN(CCCCN1C(=O)CCc3ccccc31)CC2 | 79

Tested on: not listed separately
Test: Cytotoxicity against human SH-SY5Y cells assessed as cell viability at 10 uM incubated for 48 hrs by MTT assay (reference value: 100 +/- 12.00%)
Format: cell-based
Settings: read-out: Activity
Outline: as §1

Row | Structure (SMILES) | viability at 48 h, 10 µM [%]
7 | COc1cc2c(cc1OC)CN(CCCCN1C(=O)CCc3ccccc31)CC2 | 71

Tested on: not listed separately
Test: Antioxidant activity assessed as ABTS radical scavenging activity incubated for 40 mins
Format: functional
Settings: not given
Outline: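 Test compound at 0.05, 0.1, 0.2 and 0.4 mg/mL (200 µL) added to 1.8 mL ethanolic ABTS 7mM. Incubated 40 min at room temperature, absorbance read at 735 nm against ABTS solution. Percent inhibition computed from absorbances and used to derive IC50. Triplicate, mean ± SEM; ascorbic acid as reference.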

Row | Structure (SMILES) | IC50 [µg/mL]
8 | COc1cc2c(cc1OC)CN(CCCCN1C(=O)CCc3ccccc31)CC2 | 12.35 (≈ 31.3 µM)

Tested on: not listed separately
Test: Cytotoxicity against human SH-SY5Y cells assessed as cell viability at 100 uM incubated for 48 hrs by MTT assay (reference value: 100 +/- 12.00%)
Format: cell-based
Settings: read-out: Activity
Outline: as §1

Row | Structure (SMILES) | viability at 48 h, 100 µM [%]
9 | COc1cc2c(cc1OC)CN(CCCCN1C(=O)CCc3ccccc31)CC2 | 37

Target: Sigma non-opioid intracellular receptor 1 (Cavia porcellus, UniProt Q60492)
Sequence (Q60492 whole entry): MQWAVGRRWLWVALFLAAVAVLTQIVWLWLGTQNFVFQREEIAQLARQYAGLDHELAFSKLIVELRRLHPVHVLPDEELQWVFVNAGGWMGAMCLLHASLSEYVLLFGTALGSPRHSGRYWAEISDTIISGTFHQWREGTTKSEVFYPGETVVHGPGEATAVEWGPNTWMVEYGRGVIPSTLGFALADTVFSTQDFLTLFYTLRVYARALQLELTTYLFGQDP
Test: Displacement of [3H]-(+)-pentazocine from sigma1 receptor in guinea pig brain cortex membranes incubated for 120 mins by solid scintillation counting method
Format: cell membranes
Settings: not given
Outline: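 Guinea pig brain cortex membranes (about 100 µg protein) with 2 nM [3H]-(+)-pentazocine in 50 mM TRIS pH 7.4 at 37 °C. Non-specific binding defined with 10 µM unlabeled (+)-pentazocine. Six concentrations, 10^-5 to 10^-10 M, in duplicate. 120 min with shaking, filtration, solid scintillator counting.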

Row | Structure (SMILES) | Ki [µM]
10 | COc1cc2c(cc1OC)CN(CCCCN1C(=O)CCc3ccccc31)CC2 | 0.116

Tested on: not listed separately
Test: Cytotoxicity against human HeLa cells assessed as cell viability at 100 uM incubated for 48 hrs by MTT assay relative to control
Format: cell-based
Settings: read-out: Activity
Outline: as §1

Row | Structure (SMILES) | viability at 48 h, 100 µM [%]
11 | COc1cc2c(cc1OC)CN(CCCCN1C(=O)CCc3ccccc31)CC2 | 42

Tested on: not listed separately
Test: Cytotoxicity against human Hep3B cells assessed as decrease in cell viability incubated for 48 hrs by MTT assay
Format: cell-based, Hep 3B2
Settings: read-out: LD50
Outline: (§2)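 Cells kept in DMEM Glutamax with 10% FBS and antibiotic/antimycotic at 37 °C, 5% CO2. Seeded 24 h before dosing (SH-SY5Y at 2x10^3 cells/well). Compounds in DMSO serially diluted in medium, final DMSO 1.0%, exposure 48 h. MTT added for 4 h at 37 °C, read A595 minus A655. LD50 from linear regression of dose-log response curves; triplicates, three experiments, mean ± SEM.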

Row | Structure (SMILES) | CC50 at 48 h [µM]
12 | COc1cc2c(cc1OC)CN(CCCCN1C(=O)CCc3ccccc31)CC2 | 67

Target: Glutamate NMDA receptor; GRIN1/GRIN2B (Homo sapiens, UniProt Q05586+Q13224)
Sequence (Q13224 whole entry, other chains not shown): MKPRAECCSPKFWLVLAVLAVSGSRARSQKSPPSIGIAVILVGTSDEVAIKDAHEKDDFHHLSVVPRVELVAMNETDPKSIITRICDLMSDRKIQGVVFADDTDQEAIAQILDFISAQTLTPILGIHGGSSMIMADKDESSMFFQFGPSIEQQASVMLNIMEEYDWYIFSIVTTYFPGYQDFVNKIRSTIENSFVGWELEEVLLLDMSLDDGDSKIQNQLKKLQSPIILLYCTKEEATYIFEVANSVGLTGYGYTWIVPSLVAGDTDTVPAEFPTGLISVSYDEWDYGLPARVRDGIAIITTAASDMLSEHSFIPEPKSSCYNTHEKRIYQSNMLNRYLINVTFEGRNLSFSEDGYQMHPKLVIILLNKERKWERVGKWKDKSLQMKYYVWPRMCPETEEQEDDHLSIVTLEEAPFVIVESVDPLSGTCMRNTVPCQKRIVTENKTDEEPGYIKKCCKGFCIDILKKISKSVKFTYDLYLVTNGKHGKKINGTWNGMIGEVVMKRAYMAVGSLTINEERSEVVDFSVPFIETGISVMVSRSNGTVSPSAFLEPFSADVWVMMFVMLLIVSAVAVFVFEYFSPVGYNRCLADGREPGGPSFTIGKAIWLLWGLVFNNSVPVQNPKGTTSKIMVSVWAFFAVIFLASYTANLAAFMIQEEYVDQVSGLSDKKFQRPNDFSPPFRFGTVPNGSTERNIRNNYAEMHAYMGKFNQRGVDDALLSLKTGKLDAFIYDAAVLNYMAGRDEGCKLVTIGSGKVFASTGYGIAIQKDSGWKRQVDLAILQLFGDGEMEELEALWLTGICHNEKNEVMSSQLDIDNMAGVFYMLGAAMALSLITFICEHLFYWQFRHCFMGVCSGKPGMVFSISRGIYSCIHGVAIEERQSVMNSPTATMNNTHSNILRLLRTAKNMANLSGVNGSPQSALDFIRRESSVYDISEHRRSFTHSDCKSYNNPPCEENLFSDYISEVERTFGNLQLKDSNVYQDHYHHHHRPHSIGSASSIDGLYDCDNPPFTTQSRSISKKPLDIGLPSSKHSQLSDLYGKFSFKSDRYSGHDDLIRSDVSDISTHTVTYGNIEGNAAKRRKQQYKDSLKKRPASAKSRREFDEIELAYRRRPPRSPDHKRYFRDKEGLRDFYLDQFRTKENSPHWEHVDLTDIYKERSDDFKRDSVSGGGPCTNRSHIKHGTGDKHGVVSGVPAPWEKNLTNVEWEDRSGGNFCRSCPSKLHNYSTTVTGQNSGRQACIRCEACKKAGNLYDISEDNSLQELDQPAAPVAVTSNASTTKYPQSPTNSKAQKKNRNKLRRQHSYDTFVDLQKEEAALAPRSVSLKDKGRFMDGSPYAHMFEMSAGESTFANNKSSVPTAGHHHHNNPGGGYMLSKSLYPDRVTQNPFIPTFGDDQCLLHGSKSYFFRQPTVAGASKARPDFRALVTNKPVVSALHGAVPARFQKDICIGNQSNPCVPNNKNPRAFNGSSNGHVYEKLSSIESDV
Test: Displacement of [3H]ifenprodil from GluN1a/GluN2B (unknown origin) expressed in mouse L(tk-) cell membranes after 120 mins by solid scintillation counting method
Settings: not given
Outline: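 Membranes (about 20 μg protein) from mouse L(tk-) cells stably carrying GluN1a/GluN2B, induced with 4 μM dexamethasone and 4 μM ketamine for 24 h. Incubated with 5 nM [3H]ifenprodil in 5 mM TRIS/1 mM EDTA pH 7.5 at 37 °C, 120 min. Non-specific binding defined with 10 μM ifenprodil.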

Row | Structure (SMILES) | Ki [µM]
13 | COc1cc2c(cc1OC)CN(CCCCN1C(=O)CCc3ccccc31)CC2 | 0.012

Tested on: not listed separately
Test: Cytotoxicity against human Hep3B cells assessed as cell viability at 100 uM incubated for 48 hrs by MTT assay relative to control
Format: cell-based, Hep 3B2
Settings: read-out: Activity
Outline: as §1

Row | Structure (SMILES) | viability at 48 h, 100 µM [%]
14 | COc1cc2c(cc1OC)CN(CCCCN1C(=O)CCc3ccccc31)CC2 | 30

Tested on: not listed separately
Test: Selectivity ratio of Ki for sigma1 receptor in guinea pig brain membranes to Ki for sigma2 receptor in rat liver membranes
Format: cell membranes
Settings: not given

Row | Structure (SMILES) | Ratio Ki
15 | COc1cc2c(cc1OC)CN(CCCCN1C(=O)CCc3ccccc31)CC2 | 2.6

Tested on: not listed separately
Test: Cytotoxicity against human HeLa cells assessed as cell viability at 50 uM incubated for 48 hrs by MTT assay relative to control
Format: cell-based
Settings: read-out: Activity
Outline: as §1

Row | Structure (SMILES) | viability at 48 h, 50 µM [%]
16 | COc1cc2c(cc1OC)CN(CCCCN1C(=O)CCc3ccccc31)CC2 | 71

Target: T1, Sigma intracellular receptor 2 (Rattus norvegicus, UniProt Q5U3Y7)
T1 sequence (Q5U3Y7 whole entry): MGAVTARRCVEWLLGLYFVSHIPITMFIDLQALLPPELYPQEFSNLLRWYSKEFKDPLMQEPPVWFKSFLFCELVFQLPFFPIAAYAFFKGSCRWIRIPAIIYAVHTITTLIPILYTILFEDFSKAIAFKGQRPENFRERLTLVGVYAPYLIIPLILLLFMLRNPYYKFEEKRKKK
Test: Displacement of [3H]-di-o-tolylguanidine from sigma2 receptor in rat liver membranes in the presence of sigma1 receptor ligand (+)-pentazocine incubated for 120 mins by scintillation counting method
Format: cell membranes
Settings: not given
Outline: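 Rat liver membranes (about 100 µg protein) with 3 nM [3H]di-o-tolylguanidine in 50 mM TRIS pH 8.0 containing 500 nM (+)-pentazocine, at rt. Non-specific binding defined with 10 µM unlabeled DTG. Concentrations 10^-5 to 10^-10 M, in duplicate. 120 min, filtration, scintillation counting. Three independent experiments, mean ± SEM.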

Row | Structure (SMILES) | Ki [µM]
17 | COc1cc2c(cc1OC)CN(CCCCN1C(=O)CCc3ccccc31)CC2 | 0.045

Tested on: not listed separately
Test: Cytotoxicity against human Hep3B cells assessed as cell viability at 25 uM incubated for 48 hrs by MTT assay relative to control
Format: cell-based, Hep 3B2
Settings: read-out: Activity
Outline: as §1

Row | Structure (SMILES) | viability at 48 h, 25 µM [%]
18 | COc1cc2c(cc1OC)CN(CCCCN1C(=O)CCc3ccccc31)CC2 | 70

Tested on: not listed separately
Test: Selectivity ratio of Ki for sigma2 receptor in rat liver membranes to Ki for GluN1a/GluN2B (unknown origin) expressed in mouse L(tk-) cell membranes
Format: cell-based
Settings: not given

Row | Structure (SMILES) | Ratio Ki
19 | COc1cc2c(cc1OC)CN(CCCCN1C(=O)CCc3ccccc31)CC2 | 3.7

Tested on: not listed separately
Test: Cytotoxicity against human SH-SY5Y cells assessed as decrease in cell viability incubated for 48 hrs by MTT assay
Format: cell-based
Settings: read-out: LD50
Outline: as §2

Row | Structure (SMILES) | CC50 at 48 h [µM]
20 | COc1cc2c(cc1OC)CN(CCCCN1C(=O)CCc3ccccc31)CC2 | 36

Tested on: not listed separately
Test: Cytotoxicity against human SH-SY5Y cells assessed as cell viability at 50 uM incubated for 48 hrs by MTT assay (reference value: 100 +/- 12.00%)
Format: cell-based
Settings: read-out: Activity
Outline: as §1

Row | Structure (SMILES) | viability at 48 h, 50 µM [%]
21 | COc1cc2c(cc1OC)CN(CCCCN1C(=O)CCc3ccccc31)CC2 | 68

Tested on: SH-SY5Y
Test: Neuroprotective activity against H2O2-induced toxicity in human SH-SY5Y cells assessed as cell viability at 25 uM pretreated for 48 hrs followed by H2O2 challenge and measured after 4 hrs by MTT assay (reference value: 18 +/- 2.64%)
Format: functional
Settings: read-out: Activity

Row | Structure (SMILES) | viability at 25 µM [%]
22 | COc1cc2c(cc1OC)CN(CCCCN1C(=O)CCc3ccccc31)CC2 | 73

Tested on: not listed separately
Test: Cytotoxicity against human HeLa cells assessed as decrease in cell viability incubated for 48 hrs by MTT assay
Format: cell-based
Settings: read-out: LD50
Outline: as §2

Row | Structure (SMILES) | CC50 at 48 h [µM]
23 | COc1cc2c(cc1OC)CN(CCCCN1C(=O)CCc3ccccc31)CC2 | 83
